Results on 3 compounds are retold here after ChEMBL document CHEMBL1135709, “2,6-Di(omega-aminoalkyl)-2,5,6,7-tetrahydropyrazolo[3,4,5-mn]pyrimido[5,6,1-de]acridine-5,7-diones: novel, potent, cytotoxic, and DNA-binding agents” (J Med Chem, 2002).

Experiment [1] concerns LOX IMVI. Briefly: Percent growth of NCI cell line, melanoma: LOX IMVI exposed for 48 hr at 10e-4 concentration. In kind it is functional, Homo sapiens. The method in brief: (§1)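 NCI panel cell lines exposed 48 h to 10^-8, 10^-6 and 10^-4 M drug; read-out is percent growth at each concentration.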
In experiment [2] the test system is NCI-H460. Kind of experiment: Percent growth of NCI cell line, lung-nsc: NCI-H460 exposed for 48 hr at 10e-6 concentration. It counts as functional, Homo sapiens. A digest of the protocol:
as §1

Experiment [3] deals with SNB-19. Kind of experiment: Percent growth of NCI cell line, CNS: SNB-19 exposed for 48 hr at 10e-6 concentration. In kind it is functional, Homo sapiens. A digest of the protocol:
as §1

For experiment [4], the system named is OVCAR-4. Briefly: Percent growth of NCI cell line, ovarian: OVCAR-4 exposed for 48 hr at 10e-8 concentration. It counts as functional, Homo sapiens. The method in brief: as §1
In experiment [5] the test system is SNB-19. Briefly: Percent growth of NCI cell line, CNS: SNB-19 exposed for 48 hr at 10e-4 concentration. It counts as functional, Homo sapiens. A digest of the protocol: as §1
Experiment [6] relates to HCT-15. Kind of experiment: Percent growth of NCI cell line, colon: HCT-15 exposed for 48 hr at 10e-6 concentration. It counts as functional, Homo sapiens. The method in brief:
as §1

For experiment [7], the system named is LoVo. Kind of experiment: Cytotoxicity activity on LoVo human adenocarcinoma cell line after 144 hr of drug exposure. In kind it is functional, cell-based. A digest of the protocol:
(§2)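 LoVo (sensitive) and LoVo/Dx (resistant) human colon adenocarcinoma cells seeded at 2.5 × 10^5 cells/mL medium; drug solutions added to culture.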

Experiment [8] can be described thus: Percent growth of NCI cell line, leucemia K562 exposed for 48 hr at 10e-6 concentration. It counts as functional, Homo sapiens. A digest of the protocol: as §1
Experiment [9] deals with DU-145. Briefly: Percent growth of NCI cell line, prostate: DU-145 exposed for 48 hr at 10e-4 concentration. It counts as functional, Homo sapiens. A digest of the protocol:
as §1

Experiment [10] has as its system 786-0. Briefly: Percent growth of NCI cell line, renal: 786-0 exposed for 48 hr at 10e-6 concentration. In kind it is functional, Homo sapiens. The method in brief: as §1
A further experiment concerns Calf thymus DNA. Kind of experiment: CT-DNA binding required to produce a 50% drop in fluorescence of DNA-bound ethidium. It counts as nucleic-acid assay. The settings on record: Bos taurus. A digest of the protocol: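 Ethidium displacement from calf thymus DNA in 10 mM Na2HPO4, 10 mM NaH2PO4, 1 mM EDTA, pH 7.0, containing 1.26 μM ethidium bromide and 1 μM CT-DNA. Drug added serially from ~5 mM DMSO stock; 20 °C; fluorescence excitation 546 nm, emission 595 nm. C50 = drug concentration lowering DNA-bound ethidium fluorescence by 50%, mean of three determinations.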

The test system of experiment [11] is DU-145. Kind of experiment: Percent growth of NCI cell line, prostate: DU-145 exposed for 48 hr at 10e-6 concentration. It counts as functional, Homo sapiens. A digest of the protocol: as §1
Experiment [12] deals with SNB-19. Kind of experiment: Percent growth of NCI cell line, CNS: SNB-19 exposed for 48 hr at 10e-8 concentration. It counts as functional, Homo sapiens. A digest of the protocol: as §1
Experiment [13] in a line: Percent growth of NCI cell line, leucemia K562 exposed for 48 hr at 10e-4 concentration. It counts as functional, Homo sapiens. The method in brief:
as §1

Experiment [14] has as its system NCI-H460. Briefly: Percent growth of NCI cell line, lung-nsc: NCI-H460 exposed for 48 hr at 10e-8 concentration. It counts as functional, Homo sapiens. The method in brief:
as §1

The subject of experiment [15] is HCT-15. Kind of experiment: Percent growth of NCI cell line, colon: HCT-15 exposed for 48 hr at 10e-8 concentration. It counts as functional, Homo sapiens. The method in brief: as §1
Experiment [16] concerns MCF7. Briefly: Percent growth of NCI cell line, breast: MCF-7 exposed for 48 hr at 10e-8 concentration. It counts as functional, Homo sapiens. A digest of the protocol:
as §1

In experiment [17] the test system is HCT-15. Kind of experiment: Percent growth of NCI cell line, colon: HCT-15 exposed for 48 hr at 10e-4 concentration. It counts as functional, Homo sapiens. The method in brief: as §1
A further experiment relates to HT-29. Briefly: In vitro cytotoxic potency against HT-29 (human colon adenocarcinoma) cell line. It counts as functional, cell-based.
Experiment [18] relates to LoVo. Kind of experiment: Cytotoxicity activity on LoVo/Dx human adenocarcinoma cell line after 144 hr of drug exposure. In kind it is functional, cell-based. The method in brief:
as §2

Experiment [19] deals with LOX IMVI. Briefly: Percent growth of NCI cell line, melanoma: LOX IMVI exposed for 48 hr at 10e-8 concentration. It counts as functional, Homo sapiens. The method in brief: as §1
Experiment [20] relates to NCI-H460. Kind of experiment: Percent growth of NCI cell line, lung-nsc: NCI-H460 exposed for 48 hr at 10e-4 concentration. In kind it is functional, Homo sapiens. The method in brief:
as §1

Experiment [21] deals with OVCAR-4. Kind of experiment: Percent growth of NCI cell line, ovarian: OVCAR-4 exposed for 48 hr at 10e-4 concentration. It counts as functional, Homo sapiens. The method in brief:
as §1

The test system of experiment [22] is DU-145. Briefly: Percent growth of NCI cell line, prostate: DU-145 exposed for 48 hr at 10e-8 concentration. It counts as functional, Homo sapiens. A digest of the protocol: as §1
For experiment [23], the system named is OVCAR-4. Briefly: Percent growth of NCI cell line, ovarian: OVCAR-4 exposed for 48 hr at 10e-6 concentration. In kind it is functional, Homo sapiens. The method in brief: as §1
Experiment [24] can be described thus: Percent growth of NCI cell line, leucemia K562 exposed for 48 hr at 10e-8 concentration. In kind it is functional, Homo sapiens. The method in brief:
as §1

The subject of experiment [25] is MCF7. Kind of experiment: Percent growth of NCI cell line, breast: MCF-7 exposed for 48 hr at 10e-6 concentration. In kind it is functional, Homo sapiens. A digest of the protocol:
as §1

Experiment [26] deals with LoVo. Briefly: Cytotoxicity activity on LoVo human adenocarcinoma cell line after 1 hr of drug exposure. It counts as functional, cell-based. A digest of the protocol: (§3)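 LoVo (sensitive) and LoVo/Dx (resistant) human colon adenocarcinoma cells seeded at 2.5 × 10^5 cells/mL medium; drug solutions added to culture. IC50 = drug concentration inhibiting cell growth by 50%, assays in triplicate.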

Experiment [27] deals with MCF7. Kind of experiment: Percent growth of NCI cell line, breast: MCF-7 exposed for 48 hr at 10e-4 concentration. It counts as functional, Homo sapiens. A digest of the protocol:
as §1

The subject of experiment [28] is LoVo. Kind of experiment: Cytotoxicity activity on LoVo/Dx human adenocarcinoma cell line after 1 hr of drug exposure. It counts as functional, cell-based. The method in brief: as §3
For experiment [29], the system named is 786-0. Briefly: Percent growth of NCI cell line, renal: 786-0 exposed for 48 hr at 10e-4 concentration. In kind it is functional, Homo sapiens. A digest of the protocol:
as §1

Experiment [30] concerns 786-0. Kind of experiment: Percent growth of NCI cell line, renal: 786-0 exposed for 48 hr at 10e-8 concentration. It counts as functional, Homo sapiens. The method in brief:
as §1

The subject of experiment [31] is LOX IMVI. Briefly: Percent growth of NCI cell line, melanoma: LOX IMVI exposed for 48 hr at 10e-6 concentration. It counts as functional, Homo sapiens. A digest of the protocol: as §1

For `COc1ccc2c(c1)c1nn(CCN(C)C)c3ccc4c(=O)n(CCN(C)C)c(=O)n2c4c13`, the Growth with LOX IMVI [1] was -80%; in the experiment with NCI-H460 [2], -60%; with SNB-19 [3] it was -15%; in the experiment with OVCAR-4 [4], 40%; in the experiment on SNB-19 [5], -62%; in the experiment with HCT-15 [6], -31%. Also, the Growth in experiment [8] was -14%; in the experiment with DU-145 [9], -77%; in the experiment on 786-0 [10] it was -26%; with DU-145 [11], -11%; with SNB-19 [12] it was 62%; in experiment [13] it was -81%. Besides, the Growth was 9% with NCI-H460 [14]; 36% with HCT-15 [15]; 49% with MCF7 [16]; -80% in the experiment with HCT-15 [17]; 62% in the experiment with LOX IMVI [19]; -95% in the experiment with NCI-H460 [20]. The Growth with OVCAR-4 [21] is reported as -82%; with DU-145 [22], 54%; in the experiment on OVCAR-4 [23], -73%; in [24], 47%; with MCF7 [25], -27%; with MCF7 [27] it was -89%. Further, the results for the Growth in the experiment on 786-0 [29], in the experiment with 786-0 [30] and in the experiment on LOX IMVI [31] were -96%, 28% and -19%, respectively. The IC50 was 13 nM in the experiment on LoVo [7]; 11 nM in the experiment on HT-29; 1.8 nM in the experiment with LoVo [18]; 290 nM in the experiment on LoVo [26]; 140 nM in the experiment with LoVo [28]. In the experiment with Calf thymus DNA, this compound showed a C50 of 0.052 µM.

Take `COc1cccc2c1C(=O)c1c(O)c3c(c(O)c1C2=O)C[C@@](O)(C(=O)CO)C[C@@H]3O[C@H]1C[C@H](N)[C@H](O)[C@H](C)O1` [DOXORUBICIN]: the half-maximal inhibitory concentration (IC50) with LoVo [7] is 24 nM; in the experiment on LoVo [18], 2400 nM; in the experiment with LoVo [26] it was 860 nM; in the experiment on LoVo [28], 9700 nM.

As to `COc1ccc2c(c1)c1nn(CCN3CCCCC3)c3ccc4c(=O)n(CCN(C)C)c(=O)n2c4c13`, the Growth in the experiment on NCI-H460 [2] is -36%; in the experiment with SNB-19 [3] it was 8%; in the experiment with OVCAR-4 [4], 15%; in the experiment on SNB-19 [5], -54%; in the experiment with HCT-15 [6], -34%; in experiment [8] it was 12%. For the same compound, the Growth is -91% with DU-145 [9]; -41% in the experiment on 786-0 [10]; -51% in the experiment with DU-145 [11]; 55% with SNB-19 [12]; -12% in [13]; 22% in the experiment on NCI-H460 [14]. Further, the Growth with HCT-15 [15] is recorded as 24%; with MCF7 [16], 42%; in the experiment on HCT-15 [17], -61%; with NCI-H460 [20], -57%; in the experiment on OVCAR-4 [21] it was -89%; in the experiment on DU-145 [22], 39%. For the same compound, the Growth in the experiment with OVCAR-4 [23] was -84%; in experiment [24] it was 39%; in the experiment with MCF7 [25], 4%; in the experiment with MCF7 [27] it was -12%; with 786-0 [29], -67%; in the experiment with 786-0 [30] it was 20%. Moreover, in the experiment on Calf thymus DNA, the C50 came out at 0.0099 µM. Moreover, in the experiment on HT-29, half-maximal inhibition (IC50) required 0.04 nM.
